Measurements: ChEMBL document CHEMBL2434966, “Novel N-4-piperazinyl-ciprofloxacin-chalcone hybrids: synthesis, physicochemical properties, anticancer and topoisomerase I and II inhibitory activity” (Eur J Med Chem, 2013)

How the values were obtained:
[1] = test system: SW-620; assay: Growth inhibition of human SW620 cells assessed as cell growth at 10^-5 M after 48 hrs by sulforhodamine B assay; type: functional; details: SW-620, 48 h, read-out: Activity
In short: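 NCI primary one-dose screen: single concentration of 10^-5 M added to culture, 48 h incubation, SRB protein-dye endpoint. Percent growth of treated cells measured spectrophotometrically against untreated controls.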

[2] = test system: RXF 393; assay: Growth inhibition of human RXF393 cells assessed as cell growth at 10^-5 M after 48 hrs by sulforhodamine B assay; type: functional; details: RXF 393, 48 h, read-out: Activity
In short: (§1)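 NCI 60-cell-line primary one-dose screen. Cells were exposed to a single 10^-5 M concentration for 48 h. The end point was sulforhodamine B protein staining, read spectrophotometrically. Results are reported as percent growth of treated cells relative to untreated control cells.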

[3] = test system: SN12C; assay: Growth inhibition of human SN12C cells assessed as cell growth at 10^-5 M after 48 hrs by sulforhodamine B assay; type: functional; details: read-out: Activity; in short: as §1
[4] = test system: MOLT-4; assay: Growth inhibition of human MOLT4 cells assessed as cell growth at 10^-5 M after 48 hrs by sulforhodamine B assay; type: functional; details: MOLT-4, 48 h, read-out: Activity; in short: as §1
[5] = test system: NCI-H226; assay: Growth inhibition of human NCI-H226 cells after 48 hrs by sulforhodamine B assay; type: functional; details: NCI-H226, 48 h; for CC50: read-out: LC50 (the source's name)
In short: (§2)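 NCI five-dose screen on the full 60-cell-line panel. Cells were given 10-fold dilutions from 10^-4 to 10^-8 M with continuous 48 h exposure, and growth was read by SRB staining. Percent growth was taken from time-zero, control and treated absorbances. GI50, TGI and LC50 were then derived, the GI50 being the concentration that gives a 50% lower net protein increase than control.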

[6] = test system: HOP-92; assay: Growth inhibition of human HOP92 cells after 48 hrs by sulforhodamine B assay; type: functional; details: HOP-92, 48 h
In short: (§3)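 NCI 60-panel five-dose test at 10-fold dilutions, 10^-4 to 10^-8 M, with 48 h continuous exposure and SRB protein read-out. Percent growth derived from time-zero, untreated-control and treated absorbances. GI50 is the concentration where [(Ti-Tz)/(C-Tz)]×100 = 50. TGI is taken at Ti = Tz. LC50 is taken at [(Ti-Tz)/Tz]×100 = -50.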

[7] = test system: M14; assay: Growth inhibition of human M14 cells after 48 hrs by sulforhodamine B assay; type: functional; details: M14, 48 h; in short: as §3
[8] = biological target: T1, DNA topoisomerase 1 (Homo sapiens) (UniProt P11387); assay: Inhibition of human recombinant topoisomerase 1-mediated relaxation of supercoiled pBR322 DNA at 20 uM after 30 mins by agarose gel electrophoresis relative to control
T1 sequence (whole entry): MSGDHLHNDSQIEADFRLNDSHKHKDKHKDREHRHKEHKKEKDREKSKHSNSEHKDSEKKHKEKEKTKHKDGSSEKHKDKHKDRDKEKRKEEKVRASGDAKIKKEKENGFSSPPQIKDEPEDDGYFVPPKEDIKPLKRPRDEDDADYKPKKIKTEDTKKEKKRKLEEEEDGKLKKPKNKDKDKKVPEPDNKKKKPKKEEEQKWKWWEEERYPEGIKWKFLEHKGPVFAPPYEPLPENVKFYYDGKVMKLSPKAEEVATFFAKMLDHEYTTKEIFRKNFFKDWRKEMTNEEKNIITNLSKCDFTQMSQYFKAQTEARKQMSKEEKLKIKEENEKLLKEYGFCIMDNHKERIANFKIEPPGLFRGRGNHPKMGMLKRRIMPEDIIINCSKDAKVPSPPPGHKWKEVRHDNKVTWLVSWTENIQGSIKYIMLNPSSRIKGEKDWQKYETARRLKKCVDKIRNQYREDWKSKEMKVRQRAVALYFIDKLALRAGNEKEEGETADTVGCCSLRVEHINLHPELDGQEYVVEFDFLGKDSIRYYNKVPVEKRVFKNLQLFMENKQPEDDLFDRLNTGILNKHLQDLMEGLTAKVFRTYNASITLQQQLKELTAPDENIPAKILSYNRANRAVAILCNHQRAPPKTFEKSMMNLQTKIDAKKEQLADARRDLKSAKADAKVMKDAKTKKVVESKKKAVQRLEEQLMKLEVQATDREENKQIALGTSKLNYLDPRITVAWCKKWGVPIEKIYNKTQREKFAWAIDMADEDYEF
In short: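 Recombinant human topo I (0.4 units) with 100 ng supercoiled pBR322, 37 °C for 30 min in Tris-HCl pH 7.9, 150 mM NaCl, 0.1% BSA, 1 mM spermidine, 5% glycerol. Compounds came from 20 mM DMSO stocks, with matched DMSO in the enzyme-only control. Stopped with sarcosyl; 1% agarose/TAE gel, ethidium stain, UV densitometry. Camptothecin was the positive control.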

[9] = test system: NCI-H522; assay: Growth inhibition of human NCI-H522 cells after 48 hrs by sulforhodamine B assay; type: functional; details: NCI-H522, 48 h; for CC50: read-out: LC50 (the source's name); in short: as §2

Row | Structure (SMILES) | growth at 10 µM [1] [%] | growth at 10 µM [2] [%] | growth at 10 µM [3] [%] | growth at 10 µM [4] [%] | GI50 [5] [µM] | TGI [5] [µM] | CC50 [5] [µM] | GI50 [6] [µM] | TGI [6] [µM] | CC50 ([6]; read-out: LC50 (the source's name)) [µM] | GI50 [7] [µM] | LC50 (concentration giving 50% net cell kill) [7] [µM] | TGI [7] [µM] | inhibition [8] [%] | GI50 [9] [µM] | TGI [9] [µM] | CC50 [9] [µM]
1 | O=C(CN1CCN(c2cc3c(cc2F)c(=O)c(C(=O)O)cn3C2CC2)CC1)Nc1ccc(C(=O)/C=C/c2ccccc2)cc1 | 41 | 41.7 | 11.3 | 19 | 6.83 | > 100 | > 100 | 0.43 | 3.82 | > 100 | 5.22 | > 100 | > 100 | 6.4 | 1.7 | 7.78 | > 100
2 | COc1cc(/C=C/C(=O)c2ccc(NC(=O)CN3CCN(c4cc5c(cc4F)c(=O)c(C(=O)O)cn5C4CC4)CC3)cc2)cc(OC)c1OC | 6.38 | -87.6 | 10.3 | -1.1 | 0.95 | 26 | > 100 | – | – | – | 0.77 | > 100 | 7.16 | 11.5 | 0.66 | 3.19 | 17.9
